Measured values pooled from the literature.
Target: MAP kinase-activated protein kinase 2 (MAPKAPK2, Homo sapiens, UniProt P49137)

Compound	effect on	action	technique	tested at	quantity	value
Cc1ccc(C(=O)Nc2ccc(CN3CCN(C)CC3)c(C(F)(F)F)c2)cc1C#Cc1cnc2cccnn12	enzyme activity	inhibitor		23.5 nM	remaining activity	100%
CC(C)(C)C(=O)c1sc(NC2CCCCC2)nc1N	enzyme activity	inhibitor		10 µM	remaining activity	102%
Cn1c(=O)n(-c2ccc(C(C)(C)C#N)cc2)c2c3cc(-c4cnc5ccccc5c4)ccc3ncc21	enzyme activity	inhibitor		10 µM	remaining activity	99%
Cc1c(NC(=O)c2cc(C(N)=O)nc3cc(F)ccc23)c(C(F)(F)F)nn1Cc1ccc(C#N)cc1	cell-free assay		competition with immobilised ligand	1 µM	remaining binding	97%
COc1cc(Nc2c(C#N)cnc3cc(OCCCN4CCN(C)CC4)c(OC)cc23)c(Cl)cc1Cl	cell-free assay			0.5 µM	remaining signal	94.7%
CS(=O)(=O)N1CCCC(NC(=O)[C@H](CCC2CCCCC2)NC(=O)c2ccc(CNc3ncnc4c3nnn4-c3ccccc3)cc2)C1 (stereo partly drawn)	cell-free assay		competition with immobilised ligand	0.1 µM	remaining binding	100%
CCOc1cc(-c2nncn2C)ccc1Nc1ncc2cc(C)nc(NCC(C)(C)C)c2n1	enzyme activity	inhibitor	FRET	1 µM	inhibition	24%
COc1cc(Nc2cnc(C#N)c(O[C@H](C)CN(C)C)n2)ncc1-c1cnn(C)c1	enzyme activity	inhibitor	radiometric	10 µM	remaining activity	104%
CNC(=O)c1cc(Oc2ccc(NC(=O)Nc3ccc(Cl)c(C(F)(F)F)c3)cc2)ccn1	enzyme activity	inhibitor		0.3 µM	inhibition	4%
COc1cc2ncnc(Nc3ccc(Oc4ccccc4)cc3C)c2cc1OC	enzyme activity	inhibitor		1 µM	inhibition	4%
Nc1nc(Nc2ccccc2)sc1C(=O)c1c(F)cccc1F	enzyme activity	inhibitor		10 µM	remaining activity	99%
O=C(Nc1cnn(-c2csc(C(=O)NC3COC3)c2)c1)Nc1ccccc1Cl	enzyme activity	inhibitor		5 µM	remaining activity	97.1%
Cc1ccc(Nc2nccc(N(C)c3ccc4c(C)n(C)nc4c3)n2)cc1S(N)(=O)=O	enzyme activity	inhibitor		10 µM	inhibition	11%
CC(C)(O)[C@H]1CC[C@H](Nc2ccc3ncc(-c4cccc(C(F)(F)F)c4)n3n2)CC1	enzyme activity	inhibitor		1 µM	remaining activity	105%
FC(F)(F)Oc1cccc(-c2cnc3ccc(-c4ccncc4)nn23)c1	enzyme activity	inhibitor	radiometric	1 µM	activity vs control	93%
CC(C)(C)c1nc(-c2cccc(NS(=O)(=O)c3c(F)cccc3F)c2F)c(-c2ccnc(N)n2)s1	enzyme activity	inhibitor	radiometric	1 µM	remaining activity	69%
CSc1nc(C)c(-c2ccnc(Nc3ccc(N4CCOCC4)cc3)c2)[nH]1	enzyme activity	inhibitor		10 µM	inhibition	-1.9%

Compound	effect on	action	technique	tested at	quantity	value
Cn1cc(Cl)c2c(Oc3c(F)cc(Nc4cc(Cl)nc(N)n4)cc3F)ccnc21	cell-free assay		competition with immobilised ligand	0.1 µM	remaining binding	100%
N#CCCc1ccc2c(c1)-c1[nH]c3ccc([N+](=O)[O-])cc3c1CC(=O)N2	cell-free assay			0.5 µM	remaining signal	83.4%
O=C(CSc1nc2nccnc2c(=O)n1CCc1ccccc1)Nc1nccs1	enzyme activity	inhibitor		10 µM	inhibition	6%
CN(C)C1CCN(CC#Cc2nn(C3CCCC3)c3nc(NCc4ccccc4)ncc23)C1 (stereo not drawn)	enzyme activity	inhibitor	FRET	10 µM	inhibition	0%
C=CC(=O)Nc1cc(Nc2nccc(Nc3cc(Cl)c(F)cc3C(C)(C)O)n2)c(OC)cc1N1CC[C@@H](N(C)C)C1	enzyme activity	inhibitor		1 µM	inhibition	4%
Cc1cnc(NC2CCOCC2)nc1-n1cnc(C(=O)NC(CN)c2cc(F)cc(Cl)c2)c1 (stereo not drawn)	enzyme activity	inhibitor	radiometric	1 µM	remaining activity	108%
Nc1cnc(N2CCc3cc(S(=O)(=O)Nc4c(F)cc(Cl)cc4F)cc(N4CCCC4=O)c32)nc1	cell-free assay		competition with immobilised ligand	1 µM	remaining binding	100%
O=C1Nc2ccc(Cl)cc2C1=Cc1cc(Cl)c(O)c(Cl)c1	cell-free assay			0.5 µM	remaining signal	100%
CCc1ccccc1C(=O)Nc1n[nH]c2c(C)c(F)c(C3C(C#N)=C(C)N(C)C(C)=C3C#N)cc12	cell-free assay		competition with immobilised ligand	1 µM	remaining binding	100%
Cc1ncc([N+](=O)[O-])n1C(=NO)c1ccccc1C(F)(F)F	enzyme activity	inhibitor		10 µM	inhibition	21.4%
CCS(=O)(=O)c1cc2cc(C[C@](O)(CC(C)(C)c3ccc(F)cc3C(N)=O)C(F)(F)F)[nH]c2cn1	cell-free assay		competition with immobilised ligand	1 µM	remaining binding	100%
CCN(CC)CCNC(=O)c1c(C)[nH]c(/C=C2\C(=O)Nc3ccc(F)cc32)c1C	enzyme activity	inhibitor		10 µM	inhibition	15%
C[C@H](c1ccnc(Nc2nc3ccc(-c4cc(N(C)C)ncn4)cc3[nH]2)c1)N1CCN(C(=O)CC(F)(F)F)CC1	cell-free assay		competition with immobilised ligand	0.1 µM	remaining binding	100%
COc1cc(/C=C/C(=O)CC(=O)/C=C/c2ccc(O)c(OC)c2)ccc1O	enzyme activity	inhibitor		1 µM	activity vs control	90%
Cn1nc(C(=O)NCc2ccc(C(=O)O)cc2)cc1-c1ccc2[nH]ccc2c1	cell-free assay		competition with immobilised ligand	0.1 µM	remaining binding	55%
CC/C(=N\NC(=O)NCc1cccc(O)c1)c1ccc(O)c(C)c1O	enzyme activity	inhibitor		0.1 µM	inhibition	-0.7%
